# Measurements as given in ChEMBL document CHEMBL5241123, “Homopurine guanine-rich sequences in complex with N-methyl mesoporphyrin IX form parallel G-quadruplex dimers and display a unique symmetry tetrad” (Bioorg Med Chem, 2023).
# Activity calls are given as the source filed them. No cut-off for these calls is given here.
# Experiments:
# Type in all cases: nucleic-acid assay
# [1] = system: Quadruplex DNA; experiment: Stabilization and preservation of G-quadruplex homo-purine guanine-rich GA1 (GAGGGAGGGAGGGAAAAGGGGA) DNA (unknown origin) parallel structure conformation at 2 equivalents in 100K buffer by circular dichroism scan analysis; settings: dose 2.0 equiv
# Summary of the method: (§1)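 CD scans at 20 °C of ~4 μM annealed DNA, alone or with 2 eq. NMM, in 100K buffer. Range 220-330 nm, 1 cm cuvette, 2 nm bandwidth, five scans averaged.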
# [2] = system: Quadruplex DNA; experiment: Stabilization and preservation of G-quadruplex homo-purine guanine-rich GA2 (GAGGGAGGGAAAAGGGGAGGGA) DNA (unknown origin) parallel structure conformation at 2 equivalents in 100K buffer by circular dichroism scan analysis; settings: dose 2.0 equiv; summary of the method: as §1
# [3] = system: Quadruplex DNA; experiment: Stabilization and preservation of G-quadruplex homo-purine guanine-rich GA3 (AGGGAAAAGGGGAGGGAAAAGGGGA) DNA (unknown origin) parallel structure conformation at 2 equivalents in 100K buffer by circular dichroism scan analysis; settings: dose 2.0 equiv; summary of the method: as §1
# [4] = system: Quadruplex DNA; experiment: Stabilization and preservation of G-quadruplex homo-purine guanine-rich GA1 (GAGGGAGGGAGGGAAAAGGGGA) DNA (unknown origin) parallel structure conformation assessed as increased homogeneity at 2 equivalents in 100K buffer by native PAGE analysis; settings: dose 2.0 equiv
# Summary of the method: (§2)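 Native 15% polyacrylamide gel in 1×TBE plus 10 mM KCl. Samples of ~50 μM DNA, alone or with 2 eq. NMM, in 100K buffer. Run 150 min at 150 V at room temperature after pre-running, with a dT15-dT57 ladder. Stains-All visualization.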
# [5] = system: Quadruplex DNA; experiment: Stabilization and preservation of G-quadruplex homo-purine guanine-rich GA2 (GAGGGAGGGAAAAGGGGAGGGA) DNA (unknown origin) parallel structure conformation assessed as elimination of higher order species at 2 equivalents in 100K buffer by native PAGE analysis; settings: dose 2.0 equiv; summary of the method: as §2
# [6] = system: Quadruplex DNA; experiment: Stabilization and preservation of G-quadruplex homo-purine guanine-rich GA3 (AGGGAAAAGGGGAGGGAAAAGGGGA) DNA (unknown origin) parallel structure conformation at 2 equivalents in 100K buffer by native PAGE analysis; settings: dose 2.0 equiv; summary of the method: as §2
# [7] = system: Quadruplex DNA; experiment: Stabilization and preservation of G-quadruplex homo-purine guanine-rich GA1 (GAGGGAGGGAGGGAAAAGGGGA) DNA (unknown origin) parallel structure conformation assessed as increase in melting temperature at 2 equivalents in 100K buffer by UV-Visible melting analysis; settings: dose 2.0 equiv
# Summary of the method: (§3)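 ~4 μM DNA with or without 2 eq. NMM in 100K buffer (10 mM LiCaco pH 7.2, 100 mM KCl), annealed then cooled slowly. UV-Vis melting 20-90 °C, 0.5 or 0.2 °C/min, signal at 295 nm corrected at 335 nm. Tm and ΔH from a two-state fit (hysteresis under 3 °C).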
# [8] = system: Quadruplex DNA; experiment: Stabilization and preservation of G-quadruplex homo-purine guanine-rich GA2 (GAGGGAGGGAAAAGGGGAGGGA) DNA (unknown origin) parallel structure conformation assessed as increase in melting temperature at 2 equivalents in 100K buffer by UV-Visible melting analysis; settings: dose 2.0 equiv; summary of the method: as §3
# [9] = system: Quadruplex DNA; experiment: Stabilization and preservation of G-quadruplex homo-purine guanine-rich GA3 (AGGGAAAAGGGGAGGGAAAAGGGGA) DNA (unknown origin) parallel structure conformation assessed as increase in melting temperature at 2 equivalents in 100K buffer by UV-Visible melting analysis; settings: dose 2.0 equiv; summary of the method: as §3
# [10] = system: Quadruplex DNA; experiment: Stabilization and preservation of G-quadruplex homo-purine guanine-rich GA1 (GAGGGAGGGAGGGAAAAGGGGA) DNA (unknown origin) parallel structure conformation assessed as increase in enthalpy change associated with melting transition at 2 equivalents in 100K buffer by UV-Visible melting analysis; settings: dose 2.0 equiv; summary of the method: as §3
# [11] = system: Quadruplex DNA; experiment: Stabilization and preservation of G-quadruplex homo-purine guanine-rich GA2 (GAGGGAGGGAAAAGGGGAGGGA) DNA (unknown origin) parallel structure conformation assessed as increase in enthalpy change associated with melting transition at 2 equivalents in 100K buffer by UV-Visible melting analysis; settings: dose 2.0 equiv; summary of the method: as §3
# [12] = system: Quadruplex DNA; experiment: Stabilization and preservation of G-quadruplex homo-purine guanine-rich GA3 (AGGGAAAAGGGGAGGGAAAAGGGGA) DNA (unknown origin) parallel structure conformation assessed as increase in enthalpy change associated with melting transition at 2 equivalents in 100K buffer by UV-Visible melting analysis; settings: dose 2.0 equiv; summary of the method: as §3
# [13] = system: Quadruplex DNA; experiment: Binding affinity to G-quadruplex homo-purine guanine-rich GA1 (GAGGGAGGGAGGGAAAAGGGGA) DNA (unknown origin) assessed as red shift at 3.3 uM in 5K buffer by UV-Vis titration based analysis
# Summary of the method: (§4)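 NMM (~3-4 μM, absorbance ~0.5, 1 cm cuvette) in 5K buffer (10 mM LiCaco pH 7.2, 95 mM LiCl, 5 mM KCl), titrated with DNA annealed in 5K buffer (170-470 μM, final [DNA]/[NMM] at least five), 2 min equilibration per addition, spectra 350-480 nm at 20 °C. SVD analysis, fit with NMM concentration fixed. Ka is the average of at least three trials.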
# [14] = system: Quadruplex DNA; experiment: Binding affinity to G-quadruplex homo-purine guanine-rich GA2 (GAGGGAGGGAAAAGGGGAGGGA) DNA (unknown origin) assessed as red shift at 3.3 uM in 5K buffer by circular dichroism scan analysis
# [15] = system: Quadruplex DNA; experiment: Binding affinity to G-quadruplex homo-purine guanine-rich GA3 (AGGGAAAAGGGGAGGGAAAAGGGGA) DNA (unknown origin) assessed as red shift at 3.3 uM in 5K buffer by circular dichroism scan analysis
# [16] = system: Quadruplex DNA; experiment: Binding affinity to G-quadruplex homo-purine guanine-rich GA1 (GAGGGAGGGAGGGAAAAGGGGA) DNA (unknown origin) assessed as hypochromicity at 3.3 uM in 5K buffer by UV-Vis titration based analysis; summary of the method: as §4
# [17] = system: Quadruplex DNA; experiment: Binding affinity to G-quadruplex homo-purine guanine-rich GA2 (GAGGGAGGGAAAAGGGGAGGGA) DNA (unknown origin) assessed as hypochromicity at 3.3 uM in 5K buffer by circular dichroism scan analysis
# [18] = system: Quadruplex DNA; experiment: Binding affinity to G-quadruplex homo-purine guanine-rich GA3 (AGGGAAAAGGGGAGGGAAAAGGGGA) DNA (unknown origin) assessed as hypochromicity at 3.3 uM in 5K buffer by circular dichroism scan analysis
# [19] = system: Quadruplex DNA; experiment: Binding affinity to G-quadruplex homo-purine guanine-rich GA1 (GAGGGAGGGAGGGAAAAGGGGA) DNA (unknown origin) at DNA:compound concentration ratio of 1:1 in 5K buffer by UV-Vis titration based analysis; summary of the method: as §4
# [20] = system: Quadruplex DNA; experiment: Binding affinity to G-quadruplex homo-purine guanine-rich GA2 (GAGGGAGGGAAAAGGGGAGGGA) DNA (unknown origin) at DNA:compound concentration ratio of 1:1 in 5K buffer by UV-Vis titration based analysis; summary of the method: as §4
# [21] = system: Quadruplex DNA; experiment: Binding affinity to G-quadruplex homo-purine guanine-rich GA3 (AGGGAAAAGGGGAGGGAAAAGGGGA) DNA (unknown origin) at DNA:compound concentration ratio of 1:1 in 5K buffer by UV-Vis titration based analysis; summary of the method: as §4
# [22] = system: Quadruplex DNA; experiment: Binding affinity to G-quadruplex homo-purine guanine-rich GA1 (GAGGGAGGGAGGGAAAAGGGGA) DNA (unknown origin) at DNA:compound concentration ratio of 1:2 in 5K buffer by UV-Vis titration based analysis; summary of the method: as §4
# [23] = system: Quadruplex DNA; experiment: Binding affinity to G-quadruplex homo-purine guanine-rich GA3 (AGGGAAAAGGGGAGGGAAAAGGGGA) DNA (unknown origin) at DNA:compound concentration ratio of 1:2 in 5K buffer by UV-Vis titration based analysis; summary of the method: as §4
# [24] = system: Quadruplex DNA; experiment: Binding affinity to G-quadruplex homo-purine guanine-rich GA1 (GAGGGAGGGAGGGAAAAGGGGA) DNA (unknown origin) at DNA:compound concentration ratio of 2:1 in 5K buffer by UV-Vis titration based analysis; summary of the method: as §4
# [25] = system: Quadruplex DNA; experiment: Binding affinity to G-quadruplex homo-purine guanine-rich GA3 (AGGGAAAAGGGGAGGGAAAAGGGGA) DNA (unknown origin) at DNA:compound concentration ratio of 2:1 in 5K buffer by UV-Vis titration based analysis; summary of the method: as §4
# [26] = system: Quadruplex DNA; experiment: Binding affinity to G-quadruplex homo-purine guanine-rich GA1 (GAGGGAGGGAGGGAAAAGGGGA) DNA (unknown origin) at DNA:compound concentration ratio of 1:1 in 5K buffer by fluorescence titration based analysis
# Summary of the method: (§5)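 Fluorescence titration at 20 °C in 5K buffer: ~1.0 μM NMM titrated with 140-270 μM annealed DNA to a final [DNA]/[NMM] of at least eight. Excitation 395-398 nm (UV-Vis isosbestic points), emission 560-720 nm. Single-component SVD, fit to 1:1, 1:2 and 2:1 models. Ka is the average of at least three trials.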
# [27] = system: Quadruplex DNA; experiment: Binding affinity to G-quadruplex homo-purine guanine-rich GA2 (GAGGGAGGGAAAAGGGGAGGGA) DNA (unknown origin) at DNA:compound concentration ratio of 1:1 in 5K buffer by fluorescence titration based analysis; summary of the method: as §5
# [28] = system: Quadruplex DNA; experiment: Binding affinity to G-quadruplex homo-purine guanine-rich GA3 (AGGGAAAAGGGGAGGGAAAAGGGGA) DNA (unknown origin) at DNA:compound concentration ratio of 1:1 in 5K buffer by fluorescence titration based analysis; summary of the method: as §5
# [29] = system: Quadruplex DNA; experiment: Binding affinity to G-quadruplex homo-purine guanine-rich GA1 (GAGGGAGGGAGGGAAAAGGGGA) DNA (unknown origin) at DNA:compound concentration ratio of 1:2 in 5K buffer by fluorescence titration based analysis; summary of the method: as §5
# [30] = system: Quadruplex DNA; experiment: Binding affinity to G-quadruplex homo-purine guanine-rich GA2 (GAGGGAGGGAAAAGGGGAGGGA) DNA (unknown origin) at DNA:compound concentration ratio of 1:2 in 5K buffer by fluorescence titration based analysis; summary of the method: as §5
# [31] = system: Quadruplex DNA; experiment: Binding affinity to G-quadruplex homo-purine guanine-rich GA3 (AGGGAAAAGGGGAGGGAAAAGGGGA) DNA (unknown origin) at DNA:compound concentration ratio of 1:2 in 5K buffer by fluorescence titration based analysis; summary of the method: as §5
# [32] = system: Quadruplex DNA; experiment: Binding affinity to G-quadruplex homo-purine guanine-rich GA1 (GAGGGAGGGAGGGAAAAGGGGA) DNA (unknown origin) at DNA:compound concentration ratio of 2:1 in 5K buffer by fluorescence titration based analysis; summary of the method: as §5
# [33] = system: Quadruplex DNA; experiment: Binding affinity to G-quadruplex homo-purine guanine-rich GA2 (GAGGGAGGGAAAAGGGGAGGGA) DNA (unknown origin) at DNA:compound concentration ratio of 2:1 in 5K buffer by fluorescence titration based analysis; summary of the method: as §5
# [34] = system: Quadruplex DNA; experiment: Binding affinity to G-quadruplex homo-purine guanine-rich GA3 (AGGGAAAAGGGGAGGGAAAAGGGGA) DNA (unknown origin) at DNA:compound concentration ratio of 2:1 in 5K buffer by fluorescence titration based analysis; summary of the method: as §5
smiles,measurement,setting,value
CCC1=C(C)c2cc3c(C)c(CCC(=O)O)c(cc4nc(cc5[nH]c(cc1n2)c(C)c5CC)C(C)=C4CCC(=O)O)n3C,Activity,[1],Active
same,Activity,[2],Active
same,Activity,[3],Active
same,Activity,[4],Active
same,Activity,[5],Active
same,Activity,[6],Active
same,ΔTm,[7],14.6 °C
same,ΔTm,[8],13.1 °C
same,ΔTm,[9],7 °C
same,deltaH,[10],19.4 kcal/mol
same,deltaH,[11],15.1 kcal/mol
same,deltaH,[12],3.35 kcal/mol
same,Activity,[13],21 nm
same,Activity,[14],21.3 nm
same,Activity,[15],21.4 nm
same,Activity,[16],21%
same,Activity,[17],19%
same,Activity,[18],28%
same,Ka,[19],0.19 µM⁻¹
same,Ka,[20],1.4 µM⁻¹
same,Ka,[21],0.24 µM⁻¹
same,Ka,[22],0.07 µM⁻¹
same,Ka,[23],0.1 µM⁻¹
same,Ka,[24],0.8 µM⁻¹
same,Ka,[25],0.96 µM⁻¹
same,Ka,[26],0.4 µM⁻¹
same,Ka,[27],1 µM⁻¹
same,Ka,[28],0.4 µM⁻¹
same,Ka,[29],0.18 µM⁻¹
same,Ka,[30],0.36 µM⁻¹
same,Ka,[31],0.2 µM⁻¹
same,Ka,[32],1.1 µM⁻¹
same,Ka,[33],3.7 µM⁻¹
same,Ka,[34],1.1 µM⁻¹
